Measurements as given in ChEMBL document CHEMBL1123761, “Inhibition of the mammalian beta-lactamase renal dipeptidase (dehydropeptidase-I) by (Z)-2-(acylamino)-3-substituted-propenoic acids” (J Med Chem, 1987).
pKi: −log10 of the molar value. Non-standard residues stand in square brackets, D forms with d. Residues, ends and D or L forms follow the SMILES beside them. *: point of attachment. Isovaleryl = CC(C)CC(=O)*; Dhb = C/C=C(\N)C(=O)O; Butyryl = CCCC(=O)*

biological target: T1, Dipeptidase 1 (Sus scrofa) (UniProt P22412); test: Inhibitory activity against beta-lactamase renal dipeptidase at a concentration of 100 uM
T1 sequence (whole entry): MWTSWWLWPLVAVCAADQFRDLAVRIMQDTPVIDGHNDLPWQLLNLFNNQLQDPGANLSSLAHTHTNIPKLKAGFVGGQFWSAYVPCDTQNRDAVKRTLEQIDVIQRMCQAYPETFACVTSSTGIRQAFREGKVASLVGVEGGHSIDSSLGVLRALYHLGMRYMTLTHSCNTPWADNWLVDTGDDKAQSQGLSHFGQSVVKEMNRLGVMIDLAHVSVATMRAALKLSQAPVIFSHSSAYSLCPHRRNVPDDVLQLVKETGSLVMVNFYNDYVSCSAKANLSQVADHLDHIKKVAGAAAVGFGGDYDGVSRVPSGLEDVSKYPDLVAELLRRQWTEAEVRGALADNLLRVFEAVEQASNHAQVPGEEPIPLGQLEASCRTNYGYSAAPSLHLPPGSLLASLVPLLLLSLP
Summary of the method: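 Inhibitor was incubated with solubilized renal dipeptidase (50–75% ammonium sulfate fraction, 5 µg) in 50 mM MOPS pH 7.1 for 5 min at 37 °C. Glycyldehydrophenylalanine was then added to 50 µM. Rate was followed as the absorbance decrease at 275 nm over 10 min and compared with the uninhibited rate.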

inhibition	SMILES
54%	C/C=C(\NC(=O)CCC1CCCCC1)C(=O)O
6%	C/C=C(\NC(=O)CN)C(=O)O (H-Gly-[Dhb]-OH)
0%	C/C=C(\NC(=O)/C=C/C=C/C)C(=O)O
2.5%	C/C=C(\NC(=O)c1ccc(C)cc1)C(=O)O
57%	C/C=C(\NC(=O)c1ccco1)C(=O)O
57%	C=CCCC(=O)N/C(=C\C)C(=O)O
5%	C/C=C(\NC(=O)CNC(=O)CC(C)C)C(=O)O (Isovaleryl-Gly-[Dhb]-OH)
16%	C/C=C(\NC(=O)C1(C)CC1)C(=O)O
0%	C/C=C(\NC(=O)C(C)(C)C)C(=O)O
12%	C/C=C(\NC(=O)CCCCCCCCCCCCCCCCC)C(=O)O
9%	C=C(NC(=O)c1ccccc1)C(=O)O
21%	C/C=C(\NC(=O)Cc1ccccc1)C(=O)O
49%	C/C=C(\NC(=O)CCCCCC)C(=O)O
11%	C/C=C(\NC(=O)C1(C)CCCCC1)C(=O)O
33%	C/C=C(\NC(=O)CC12CC3CC(CC(C3)C1)C2)C(=O)O
0%	C/C=C(\NC(=O)c1ccc(OC)cc1)C(=O)O
45%	C/C=C(\NC(=O)CCCCCCCCCCCCC)C(=O)O
30%	C/C=C(\NC(=O)CCc1ccccc1)C(=O)O
56%	C/C=C(\NC(=O)CCC1CCCC1)C(=O)O
7%	C/C=C(\NC(=O)c1ccc(Cl)cc1)C(=O)O
44%	C/C=C(\NC(=O)C1C(C(C)(C)C)C1(C)C)C(=O)O (centres undefined)
3%	C/C=C(\NC(=O)c1ccc2ccccc2c1)C(=O)O
23%	CO/C=C(\NC(=O)c1ccccc1)C(=O)O

inhibition	SMILES
4%	O=C(CO)N/C(=C\c1ccccc1)C(=O)O
54%	C/C=C(\NC(=O)CC1CC2CCC1C2)C(=O)O (centres undefined)
15%	C/C=C(\NC(=O)C1C(C=C(C)C)C1(C)C)C(=O)O (centres undefined)
5%	C/C=C(\NC(=O)CNC(=O)CCC)C(=O)O (Butyryl-Gly-[Dhb]-OH)
0%	C/C=C(\NC(=O)/C=C/c1ccccc1)C(=O)O
4%	CC(C)=C(NC(=O)c1ccccc1)C(=O)O
3%	C/C=C(\NC(=O)C12CC3CC(CC(C3)C1)C2)C(=O)O
46%	C/C=C(\NC(=O)CCCC(=O)N(C)C)C(=O)O
6%	C[C@H](N)C(=O)N/C(=C\Cl)C(=O)O
43%	C/C=C(\NC(=O)CC)C(=O)O
50%	C/C=C(\NC(=O)CC1=CCCCC1)C(=O)O
36%	O=C(O)/C(=C/Cl)NC(=O)c1ccccc1
54%	C/C=C(\NC(=O)CCCCC)C(=O)O
3%	C/C=C(\NC(=O)COc1ccccc1)C(=O)O
57%	CC(C)=C(NC(=O)C1CC1(C)C)C(=O)O (centres undefined)
58%	C/C=C(\NC(=O)CCCCCCCCC)C(=O)O
57%	C/C=C(\NC(=O)CCCCC(C)C)C(=O)O
13%	C/C=C(\NC(=O)C(CCC)CCC)C(=O)O
12%	C/C=C(\NC(C)=O)C(=O)O
31%	C/C=C(\NC(=O)C(C)C)C(=O)O
33%	C/C=C(\NC(=O)C(CC)CCCC)C(=O)O (centres undefined)
0%	C/C=C(\NC(=O)c1c(Cl)cccc1Cl)C(=O)O
51%	C/C=C(\NC(=O)CCC1CCCO1)C(=O)O (centres undefined)

SMILES	inhibition
C/C=C(\NC(=O)CCl)C(=O)O	52%
C/C=C(\NC(=O)C1C(C)(C)C1(C)C)C(=O)O	10%

biological target: T2, Dipeptidase 1 (Sus scrofa, UniProt P22412); test: Inhibitory activity against beta-lactamase renal dipeptidase
T2 sequence (P22412 whole entry): T1 sequence (whole entry)

pKi	SMILES
6.40	CC1(C)CC1C(=O)N/C(=C\C1CCCCC1)C(=O)O (centres undefined)
